Experimental data reported in ChEMBL document CHEMBL4627337, “Synthesis and pharmacokinetic study of a 11C-labeled cholesterol 24-hydroxylase inhibitor using 'in-loop' [11C]CO2 fixation method” (Bioorg Med Chem Lett, 2020).

Experiments:
[1] = target: Cholesterol 24-hydroxylase (Homo sapiens, UniProt Q9Y6A2); experiment: Binding affinity to truncated d(2-50) 4His-tagged human CYP46A1 expressed in Escherichia coli DH5alpha as cholesterol-24 hydroxylation using cholesterol as substrate incubated for 30 mins in presence of NADPH cytochrome P450 oxidoreductase by gas chromatography-mass spectrometry
Cholesterol 24-hydroxylase, sequence (Q9Y6A2 whole entry, the tested form may be a part): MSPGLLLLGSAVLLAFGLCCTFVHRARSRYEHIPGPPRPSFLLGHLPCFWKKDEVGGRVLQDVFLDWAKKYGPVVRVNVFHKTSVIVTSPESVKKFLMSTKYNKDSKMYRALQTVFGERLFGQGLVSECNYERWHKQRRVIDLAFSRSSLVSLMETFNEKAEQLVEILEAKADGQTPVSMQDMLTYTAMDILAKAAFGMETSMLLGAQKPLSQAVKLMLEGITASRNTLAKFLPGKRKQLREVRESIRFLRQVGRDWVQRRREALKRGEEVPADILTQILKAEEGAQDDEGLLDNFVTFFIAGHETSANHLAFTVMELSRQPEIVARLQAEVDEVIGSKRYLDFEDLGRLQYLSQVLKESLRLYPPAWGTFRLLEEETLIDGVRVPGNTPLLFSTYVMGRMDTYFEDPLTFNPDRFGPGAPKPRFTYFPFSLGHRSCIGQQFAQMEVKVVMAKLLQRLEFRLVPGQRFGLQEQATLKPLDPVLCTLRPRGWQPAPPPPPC

[2] = Lipophilicity, logD of compound in n-octanol and phosphate buffered saline by shake flask method; assay type: physicochemical
Outline: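 Shake-flask partition of the 11C-labeled compound between n-octanol and phosphate buffered saline; logD calculated from the distribution of radioactivity between phases.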

[3] = Drug uptake in iv dosed mouse kidney assessed as per gram of wet tissue measured after 5 to 60 mins; assay type: ADME, organism-based; conditions: read-out: Drug uptake
Outline: (§1)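 Ex vivo whole-body biodistribution in mice after intravenous radioligand injection. Tissues collected at 5, 15, 30 and 60 min; radioactivity expressed as %ID/g, mean ± SD, n = 4 per time point.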

[4] = Stability in saline containing 5% ethanol assessed as compound radiolysis after 90 mins post formulation; assay type: physicochemical; conditions: buffer, 1.5 h
Outline: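 Radiotracer formulated in saline containing 5% ethanol and held for 90 min after formulation, then checked for radiolysis.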

[5] = Drug uptake in iv dosed mouse pancreas assessed as per gram of wet tissue measured after 5 to 60 mins; assay type: ADME, organism-based; conditions: read-out: Drug uptake
Outline: as §1

[6] = Drug uptake in CD1 mouse brain assessed as standard uptake value after 0.5 mins; assay type: ADME, tissue-based; conditions: in vivo
Outline: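 Dynamic PET acquisition in CD-1 mice over 60 min after radioligand injection; brain time–activity curves expressed as standard uptake value. Blocking arm pretreated with 2-phenylcyclopropan-1-amine (3 mg/kg); uptake compared by area under the curve.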

[7] = Drug uptake in iv dosed mouse lung assessed as per gram of wet tissue measured after 5 to 60 mins; assay type: ADME, organism-based; conditions: read-out: Drug uptake
Outline: as §1

[8] = Tmax in iv dosed mouse small intestine; assay type: ADME, organism-based
Outline: as §1

[9] = Drug uptake in iv dosed mouse brain after 5 to 60 mins; assay type: ADME, organism-based; conditions: in vivo
Outline: as §1

[10] = Drug uptake in iv dosed mouse small intestine assessed as per gram of wet tissue measured after 5 to 60 mins; assay type: ADME, organism-based; conditions: read-out: Drug uptake
Outline: as §1

[11] = Drug uptake in dosed iv mouse liver assessed as per gram of wet tissue measured after 5 to 60 mins; assay type: ADME, organism-based; conditions: read-out: Drug uptake
Outline: as §1

`O=C(NCc1ccccc1)N1CCN(c2cncnc2-c2ccccc2)CC1` gave a Ki [1] of 7.3 µM.

In the case of `O=[11C](NCc1ccccc1)N1CCN(c2cncnc2-c2ccccc2)CC1`, the logD [2] is reported as 3.05, the tissue uptake [3] is reported as over 10 %ID/g and the Stability [4] is reported as “Stable”. The tissue uptake [5] was over 10 %ID/g, the SUV [6] was 0.42 and the tissue uptake [7] was over 10 %ID/g. The Tmax [8] was 30 min, the Drug uptake [9] was “Active” and the tissue uptake [10] was over 10 %ID/g. The tissue uptake [11] was over 10 %ID/g.
